# Measurements from ChEMBL document CHEMBL3352644, “Selenadiazole derivatives as potent thioredoxin reductase inhibitors that enhance the radiosensitivity of cancer cells” (Eur J Med Chem, 2014).
# Active and inactive are the calls of the source. No cut-off for these calls is given here.
# Assays:
# [1] = target: MAP kinase p38 (Homo sapiens) (UniProt O15264+Q15759+Q16539+P53778); experiment: Induction of p38 phosphorylation in human A375 cells at 4 ug/mL incubated for 18 hrs by Western blotting method; assay type: cell-based; conditions: A-375
# In short: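 A375 cells given […] for 6 h, then 0 or 8 Gy X-ray at 1.5 Gy/min and 12 h further culture. Lysis in ice-cold RIPA, pH 7.4, with protease and phosphatase inhibitors; protein by BCA. […] protein per lane on SDS-PAGE, transferred to nitrocellulose. Blocked in 5% milk/TBST. Primary 1:1000, 10 h, 4 °C; HRP secondary 1:2000, 1.5 h.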
# A-375 [2] = experiment: Increase in Bax expression in human A375 cells at 4 ug/mL incubated for 6 hrs followed by irradiation with 8 Gy X-ray at 37 degC for 12 hrs by Western blotting method; assay type: functional, cell-based
# In short: (§1)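 A375 cells pretreated 6 h with compound at 4 µg/ml, given 0 or 8 Gy X-ray, then incubated 12 h more. Lysed in RIPA buffer, pH 7.4, with protease and phosphatase inhibitors; 50 µg protein run on SDS-PAGE and blotted to nitrocellulose. Blocked in 5% milk; primary antibodies 1:1000, 10 h at 4 °C; HRP secondary 1:2000.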
# A-375 [3] = experiment: Increase in Bid cleavage in human A375 cells at 4 ug/mL incubated for 18 hrs by Western blotting method; assay type: functional, cell-based; in short: as §1
# A-375 [4] = experiment: Cytotoxicity against human A375 cells after 18 hrs by MTT assay; assay type: functional, cell-based; conditions: A-375, 18 h
# In short: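 A375 cells (DMEM, 10% FBS, 37 °C, 5% CO2) seeded at 4 × 10⁴ cells/well and grown to 70–80% confluence. Treated with 0, 1, 2, 4, 8, 16 or 32 µg/ml for 6 h, then given 0 or 8 Gy X-ray (linear accelerator, 1.5 Gy/min), then 12 h more at 37 °C. MTT 4 h, formazan dissolved in DMSO, read at 570 nm; % of control; three repeats.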
# A-375 [5] = experiment: Induction of apoptosis in human A375 cells assessed as caspase 9 activation at 2 ug/mL incubated for 6 hrs followed by irradiation with 8 Gy X-ray at 37 degC for 12 hrs by Western blotting method; assay type: functional, cell-based
# In short: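 A375 cells treated with 2 µg/ml alone or with 8 Gy X-ray (6 h pretreatment, then 12 h; 18 h total). RIPA lysates (50 µg protein) run on SDS-PAGE and immunoblotted for caspases and PARP cleavage. Reprobed for β-actin as loading control.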
# A-375 [6] = experiment: Induction of cell morphological changes in human A375 cells pre-treated with 20 uM p38 inhibitor […] for 1 hr followed by 8 ug/mL compound exposure for 18 hrs; assay type: functional, cell-based
# A-375 [7] = experiment: Induction of apoptosis in human A375 cells assessed as caspase 3 activation at 2 ug/mL incubated for 6 hrs followed by irradiation with 8 Gy X-ray at 37 degC for 12 hrs by fluorometric assay; assay type: functional, cell-based
# In short: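 Cells seeded at 1 × 10⁶ per 10 cm dish and treated with 2 µg/ml alone or with 8 Gy X-ray for 18 h total. RIPA lysates clarified by spinning at 12,000 rpm for 5 min; 80 µg protein given Ac-DEVD-AMC (caspase-3), Ac-IETD-AMC (caspase-8) or Ac-LEHD-AMC (caspase-9). Incubated 2 h at 37 °C in the dark; fluorescence at 380/440 nm.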
compound,measurement,setting,value
COc1cc(-c2nc3cc(-c4ccc5n[se]nc5c4)ccc3[nH]2)cc(OC)c1OC,Activity,[1],Active
same,Activity,A-375 [2],Active
same,Activity,A-375 [3],Active
same,IC50,A-375 [4],12.4 µg/mL
same,Activity,A-375 [5],Active
same,Activity,A-375 [6],inactive
same,Activity,A-375 [7],Active
